Laboratory results taken from article PMC3941648 (Protein and peptide letters, 2014).
Entries after “also recorded” stand apart in the source; their conditions may differ. *: point of attachment. FITC = O=C1OC2(c3ccc(O)cc3Oc3cc(O)ccc32)c2ccc(NC(=S)*)cc21; Biotin = O=C1N[C@H]2[C@H](CS[C@H]2CCCCC(=O)*)N1; Ahx = NCCCCCC(=O)O

Columns and labels:
Type in all cases: cell-based, Chinese hamster
[1] = tested on: pgs A-745 cells; experiment: Cellular uptake of peptide-horseradish peroxidase; settings: pgs A-745 cells lacking surface GAGs; 240 ng/ml complex, 30 min, 37°C; TMB substrate, 405 nm; n=3
[2] = tested on: wild-type CHO K1 cells; experiment: Cellular uptake of FITC-labeled peptides, flow cytometry and confocal microscopy; settings: as stated in the abstract; cell type not stated
Summary of the method: (§1)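 CHO K1 wild-type and GAG-deficient mutants were grown in DMEM/F12 with 10% FBS at 37 °C. At ~75% confluence (48 h after seeding), cells were exposed to 20 μM FITC-labelled peptide for 2 h at 37 °C, then trypsinised, washed and analysed by flow cytometry. Dead cells (7-AAD-positive) were gated out, ≥5,000 events were collected and uptake was expressed relative to wild-type. Confocal imaging used a ~0.40 micron mid Z-section. Triplicates, mean ± S.D., t test.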

[3] = tested on: pgs F-17 cells (2-O-sulfation-defective CHO K1 mutant); experiment: Cellular uptake of FITC-labeled peptides, flow cytometry; settings: 20 μM FITC-labeled peptide, 2 h, 37°C
Summary of the method: (§2)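 Mutant and wild-type CHO K1 cells were seeded 48 h before use and treated at ~75% confluence with 20 μM FITC-labelled peptide in DMEM/F12 for 2 h at 37 °C. Cells were washed, trypsinised for 5 min and resuspended at 2×10⁶ cells/ml. 7-AAD (0.5 ng/μl final) excluded dead cells. Fluorescence was read with 488-nm excitation on ≥5,000 live events and compared with wild-type. Triplicates, mean ± S.D.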

[4] = tested on: pgs C-605 cells (sulfate transporter-defective CHO K1 mutant); experiment: as above; settings: 20 μM FITC-labeled peptide, 2 h, 37°C
Summary of the method: as §2

[5] = tested on: pgs D-677 cells (heparan sulfate-defective CHO K1 mutant); experiment: Cellular uptake of FITC-labeled peptides, flow cytometry and confocal microscopy; settings: deduced from uptake in pgs D-677 versus wt CHO K1; 20 μM, 2 h, 37°C
Summary of the method: as §1

Substance: {Biotin-Ahx}-KKGFYKKKQCRPSKGRKRGFCWAVDKYG-NH2 (cysteine pairing not given here) [KG-28]
- Uptake of complex into cells (peroxidase activity of cell extracts) [1]: abolished

Substance: {FITC-Ahx}-KKGFYKKK-NH2 [KK-8]
- Uptake activity retained within KW-22 (abstract) [2]: no uptake activity

Substance: {FITC-Ahx}-KKGFYKKKQCRPSKGRKRGFCW-NH2 (cysteine pairing not given here) [KW-22]
- Cellular uptake compared with wt CHO K1 [3]: comparable to that in wt cells; also recorded: barely affected
- Cellular fluorescence (uptake) compared with wt CHO K1 [4]: comparable with that of the wt cells
- Contribution of heparan sulfate to total uptake [5]: ~ 38%
